Test results: PubChem BioAssay
Inconclusive results are not listed.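 How the source made its calls, unless noted: active means growth inhibition above 25% in both replicates, a cutoff set 3 SD above the mean; inconclusive means above 25% in only one replicate; inactive means the rest.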

Tests used:
[1] = S. cerevisiae growth inhibition in permissive medium (OD615), pilot counter-assay for S. cerevisiae lifespan shortening project, permissive growth control (AID 705); conditions: OD615, 24 h, at 10 µM, hits give high values
Outline: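 System – S. cerevisiae with engineered DeaD lifespan system · Buffer or medium – SC raffinose/galactose permissive medium · Schedule – cells pre-grown 4 h, then 24 h compound exposure, 30 °C humidified · Technique – culture turbidity as optical density at 615 nm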

[2] = S. cerevisiae growth inhibition in restrictive medium, OD615, pilot screen, restrictive growth control, yeast lifespan reduction project (AID 706;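 active means growth inhibition above a set limit, 3 SD over mean compound inhibition, in both replicates, cut at about 43% in these data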;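 further: modified DeaD lifespan yeast strain shifted to restrictive glucose medium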); conditions: OD615, 48 h, at 10 µM, hits give high values
Outline: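 Material: engineered S. cerevisiae DeaD strain / Medium: glucose-based CSMM-D restrictive medium / Compound: single dose of 10 µM compound final, 0.25% DMSO / Timing: 4 h pre-incubation, 48 h exposure at 30 °C / Technique: OD615 absorbance reading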

[3] = doxorubicin toxicity protection in MRP-1 cells – H69AR cells, CellTiter-Glo, duplicate, MRP-1 activator project, pilot screen (AID 807;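 active means viability increase at or above a cutoff of the median across tested compounds plus 3 SD, cut at about 8.5% in these data, passing the limit was not always enough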;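 further: compound pretreatment 18-22 h then 72 h combined with doxorubicin; 0% = doxorubicin alone and 100% = vehicle without doxorubicin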); conditions: H69AR viability with doxorubicin, CellTiter-Glo luminescence; at 10 µM; hits give high values
[4] = viability of HCT116 without oncogenic beta-catenin – human colon tumor cells, pilot screen (AID 823;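 active means cell viability at or below a set limit in both duplicate runs, the limit being the all-compound median minus 4 SD, cut at about 23% in these data, passing the limit was not always enough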;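 further: 0% = wells killed by 20 µM Hyamine and 100% = untreated DMSO cell wells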); conditions: HCT116 beta-catenin knockout viability, CellTiter-Glo, 60 h; at 10 µM; hits give low values
[5] = viability of PTEN-null HCT116 cells – cell-based, HCT116 clonal line, CellTiter-Glo, pilot screen (AID 824;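 active means viability at or below 27.92% in each of two runs, the all-compound median minus 4 SD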;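 further: 0% = 20 µM Hyamine control and 100% = vehicle cell control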); conditions: HCT116 PTEN-deleted viability, 60 h, at 10 µM, hits give low values
[6] = RAM pathway blockade in budding yeast – dse1pr::URA3 reporter, 5-FOA selection, pilot screen (AID 869;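 active means inhibition over a set limit, the all-compound mean plus 3 SD, in both replicate runs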;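 further: 0% = DMSO wells with no growth and 100% = 10 µM 1-NA-PP1 with full growth; RAM network block rescues cells from 5-FOA so hits raise OD615 growth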); conditions: S. cerevisiae dse1pr::URA3 5-FOA growth, OD615, 2 d; at 10 µM; hits give high values; strain carries analog-sensitive mutant Cbk1 kinase
[7] = RAM signaling pathway blockade in yeast – S. cerevisiae, Pdr1DBD-CYC8 efflux-inhibited sensitized strain, primary screen (AID 1298;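 active means RAM network inhibition above 8.4% in each of two replicates, 3 SD over the compound average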;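 further: 0% = DMSO untreated cells without growth and 100% = 10 µM 1-NA-PP1 full growth; higher means more yeast growth rescued from 5-FOA killing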); conditions: S. cerevisiae cbk1-as DSE1-URA3 strain, 5-FOA growth OD615, 2 d; at 50 µM; hits give high values

CCN(CC)C1=CC(=O)OC12CCCCC2
inactive: growth inhibition [1] -13.1% | growth inhibition [2] 0.735% | viability increase [3] -2.99% | viability [4] 98.5% | viability [5] 93.7% | inhibition [6] 2.08% | RAM network inhibition [7] 9.79%

Cc1ccc(C2CC(=O)NC(SCc3ccccc3)=C2C#N)o1 (centres undefined)
inactive: growth inhibition [1] -12.6% | growth inhibition [2] -9.71% | viability increase [3] -3.75% | viability [4] 85.7% | viability [5] 104% | inhibition [6] -0.825% | RAM network inhibition [7] 0.58%

Clc1ccc(Cn2cc(/C=N/n3cnnc3)c3ccccc32)cc1
inactive: growth inhibition [1] 9.77% | growth inhibition [2] 30.9% | viability increase [3] -7.71% | viability [4] 64.5% | viability [5] 62.3% | inhibition [6] 1.48% | RAM network inhibition [7] 3%

O=[n+]1c2c(n([O-])c3c1CCCC3)CCCCC2
inactive: growth inhibition [1] -3.03% | growth inhibition [2] -9.11% | viability increase [3] 0.93% | viability [4] 102% | viability [5] 99.5% | inhibition [6] 0.345% | RAM network inhibition [7] -0.51%

CCn1cc(C(=O)N2CCCC2)c(=O)c2cc(S(=O)(=O)N(C)C)ccc21
inactive: growth inhibition [1] -3.43% | growth inhibition [2] 6.6% | viability increase [3] 0.77% | viability [4] 106% | viability [5] 101% | inhibition [6] 0.825% | RAM network inhibition [7] 3.02%

CCC(C)(C(=O)NC1CCCCC1)N(Cc1ccco1)C(=O)CC1NC(=O)NC1=O (centres undefined)
inactive: growth inhibition [1] -7.46% | growth inhibition [2] -7.12% | viability increase [3] -3.95% | viability [4] 97% | viability [5] 94.9% | inhibition [6] 1.58% | RAM network inhibition [7] 1.8%

CCOC(=O)c1ccc2[nH]c(C)cc(=O)c2c1
inactive: growth inhibition [1] -1.86% | growth inhibition [2] 1.21% | viability increase [3] -0.4% | viability [4] 98% | viability [5] 98% | inhibition [6] 1.35% | RAM network inhibition [7] 9.46%

O=C(Nc1nccs1)c1cc(S(=O)(=O)N2CCCCC2)ccc1Cl
inactive: growth inhibition [1] -6.76% | growth inhibition [2] -16.1% | viability increase [3] 0.46% | viability [4] 99.7% | viability [5] 88.6% | inhibition [6] 1.89% | RAM network inhibition [7] 4.88%

O=C(Cn1cc2c(n1)CCCC2)NC1CCN(Cc2ccccc2)CC1
inactive: growth inhibition [1] 2.67% | growth inhibition [2] 5.09% | viability increase [3] -1.67% | viability [4] 87% | viability [5] 87% | inhibition [6] 0.965% | RAM network inhibition [7] -0.16%

COc1ccccc1OCc1nc(C#N)c(N2CC(C)CC(C)C2)o1 (centres undefined)
inactive: growth inhibition [1] -10.7% | growth inhibition [2] -24.8% | viability increase [3] -2.5% | viability [4] 71.7% | viability [5] 72.9% | inhibition [6] 1.48% | RAM network inhibition [7] 9.85%

COc1cc(OC)c(NC2c3ccccc3C(=O)N2c2cc(C)ccn2)cc1Cl (centres undefined)
inactive: growth inhibition [1] -11.7% | growth inhibition [2] -3.74% | viability increase [3] 0.48% | viability [4] 92.9% | viability [5] 84.2% | inhibition [6] 0% | RAM network inhibition [7] 6.68%

CCC1Oc2ccccc2N(CC(=O)NCCCN2CCOCC2)C1=O (centres undefined)
inactive: growth inhibition [1] -2.59% | growth inhibition [2] 4.67% | viability increase [3] -1.49% | viability [4] 109% | viability [5] 105% | inhibition [6] 1.29% | RAM network inhibition [7] 0.62%

CCCCN1C(=O)c2ccc(C(=O)Nc3c(N)n(CCCC)c(=O)n(C)c3=O)cc2C1=O
inactive: growth inhibition [1] -9.82% | growth inhibition [2] -6.89% | viability increase [3] -0.93% | viability [4] 103% | viability [5] 88.2% | inhibition [6] 0.865% | RAM network inhibition [7] 7.06%

O=C(Cc1cccs1)N(Cc1ccco1)C1(C(=O)NC2CCCC2)CCCCC1
inactive: growth inhibition [1] -6.91% | growth inhibition [2] -9.26% | viability increase [3] -5.17% | viability [4] 66.5% | viability [5] 67.1% | inhibition [6] 0.86% | RAM network inhibition [7] 6.21%

CCOC(=O)c1sc(/N=C/N(C)C)c(C(=O)OCC)c1C
inactive: growth inhibition [1] -5.24% | growth inhibition [2] 0.92% | viability increase [3] -3.82% | viability [4] 95.3% | viability [5] 90.4% | inhibition [6] 1.98% | RAM network inhibition [7] 7.56%

CCCCNC(=O)c1ccc2c(c1)N(CC)C(=O)c1ccccc1S2(=O)=O
inactive: growth inhibition [1] -1.9% | growth inhibition [2] -1.83% | viability increase [3] 0.81% | viability [4] 93.8% | viability [5] 87.3% | inhibition [6] 0.255% | RAM network inhibition [7] -2.03%

O=C(NCc1cccs1)c1ccccc1F
inactive: growth inhibition [1] -9.19% | growth inhibition [2] -7.24% | viability increase [3] -0.25% | viability [4] 94.2% | viability [5] 88.9% | inhibition [6] 0.385% | RAM network inhibition [7] 1.34%

CC(C)Oc1ccc(/C(O)=C2/C(=O)C(=O)N(CCCN3CCOCC3)C2c2ccncc2)cc1 (centres undefined)
inactive: growth inhibition [1] -3.48% | growth inhibition [2] -4.07% | viability increase [3] -3.89% | viability [4] 93.3% | viability [5] 89.3% | inhibition [6] 0.95% | RAM network inhibition [7] -0.41%

CCCN1CCN(CCCNC(=O)Cn2cc3c(n2)CCCC3)CC1
inactive: growth inhibition [1] -3.77% | growth inhibition [2] -2.67% | viability increase [3] -0.96% | viability [4] 101% | viability [5] 91% | inhibition [6] 0.27% | RAM network inhibition [7] 3.05%

CCOc1cccc(NC(=O)c2ccc(S(=O)(=O)N(C)C)cc2)c1
inactive: growth inhibition [1] -7.19% | growth inhibition [2] -8.01% | viability increase [3] -2.48% | viability [4] 98.6% | viability [5] 92.4% | inhibition [6] 0.83% | RAM network inhibition [7] 6%

Cc1nnc(SCCn2c(N3CCCC(C)C3)nc3c2c(=O)n(C)c(=O)n3C)s1 (centres undefined)
inactive: growth inhibition [1] -11.4% | growth inhibition [2] -13.6% | viability increase [3] -3.23% | viability [4] 94.2% | viability [5] 97.2% | inhibition [6] 2.31% | RAM network inhibition [7] 1.84%

O=C(COc1ccccc1)NCc1nnc(SCC(=O)Nc2nccs2)n1-c1ccccc1
inactive: growth inhibition [1] -10.1% | growth inhibition [2] -4.89% | viability increase [3] -1.46% | viability [4] 101% | viability [5] 101% | inhibition [6] 2.13% | RAM network inhibition [7] 4.48%

CC(=O)Nc1ccc(S(=O)(=O)N2CCN(c3cc(C)ccc3C)CC2)cc1
inactive: growth inhibition [1] -14.3% | growth inhibition [2] -36% | viability increase [3] -0.32% | viability [4] 85.7% | viability [5] 79.3% | inhibition [6] 3.58% | RAM network inhibition [7] 0.1%

CCOc1ccc(CCNc2cc(C)nc3ncnn23)cc1OCC
inactive: growth inhibition [1] -1.77% | growth inhibition [2] 4.5% | viability increase [3] -2.06% | viability [4] 90.3% | viability [5] 94.1% | inhibition [6] 1.71% | RAM network inhibition [7] 1.15%

COCc1cc(C)nc(N2CCOCC2)c1C#N
inactive: growth inhibition [1] -14.3% | growth inhibition [2] 3.52% | viability increase [3] -0.86% | viability [4] 103% | viability [5] 101% | inhibition [6] 1.35% | RAM network inhibition [7] 5.54%

CCCCCOC(=O)NCC(O)c1ccccc1 (centres undefined)
inactive: growth inhibition [1] -12.5% | growth inhibition [2] -8.97% | viability increase [3] -1.52% | viability [4] 101% | viability [5] 95.5% | inhibition [6] 2.22% | RAM network inhibition [7] 5.59%

O=C(Nn1c(=S)[nH]c2ccccc2c1=O)c1ccncc1
inactive: growth inhibition [1] 6.51% | growth inhibition [2] -5.44% | viability increase [3] -2.87% | viability [4] 91.9% | viability [5] 90.5% | inhibition [6] 1.75% | RAM network inhibition [7] 4.74%

COc1ccccc1NC(=O)CSc1nnc(-c2ccco2)n1Cc1ccco1
inactive: growth inhibition [1] 1.41% | growth inhibition [2] 1.92% | viability increase [3] -3.34% | viability [4] 92.8% | viability [5] 90.5% | inhibition [6] 1.39% | RAM network inhibition [7] 1%

CCCCN(C)CCNC(=O)Cn1ncc2c(=O)oc3ccc(C)cc3c21
inactive: growth inhibition [1] -3.19% | growth inhibition [2] 0.355% | viability increase [3] -2.9% | viability [4] 95.1% | viability [5] 94.2% | inhibition [6] 0.93% | RAM network inhibition [7] 3.72%

CCCCNC(=O)CCCn1c(=O)[nH]c2ccc(Br)cc2c1=O
inactive: growth inhibition [1] -13% | growth inhibition [2] -18% | viability increase [3] -0.78% | viability [4] 97.9% | viability [5] 92.7% | inhibition [6] 0.635% | RAM network inhibition [7] 1.08%

Cc1cc(C(=O)NCc2cccs2)n(-c2ccccc2)n1
inactive: growth inhibition [1] -10.7% | growth inhibition [2] -6.11% | viability increase [3] 0.91% | viability [4] 102% | viability [5] 90.6% | inhibition [6] 1.03% | RAM network inhibition [7] 5.86%

CC(O)CSc1nc2c(c(=O)n(C)c(=O)n2C)n1CCCc1ccccc1 (centres undefined)
inactive: growth inhibition [1] -7.62% | growth inhibition [2] -5.55% | viability increase [3] 0.66% | viability [4] 101% | viability [5] 96% | inhibition [6] 1.14% | RAM network inhibition [7] 5.17%

N=C1C(c2nc3ccccc3c(=O)[nH]2)=C(O)CN1CCc1ccccc1
inactive: growth inhibition [1] 2.17% | growth inhibition [2] -7.82% | viability increase [3] -3.19% | viability [4] 93.6% | viability [5] 87.2% | inhibition [6] 0.995% | RAM network inhibition [7] 3.92%

COc1ccc(OCc2nnc3n2N=C(c2ccc(C)cc2)CS3)cc1
inactive: growth inhibition [1] -3.36% | growth inhibition [2] -2.56% | viability increase [3] 2.3% | viability [4] 95.4% | viability [5] 82.1% | inhibition [6] 1.57% | RAM network inhibition [7] 2.58%

Cn1c(NC(=O)c2ccccc2F)cc(=O)n(C)c1=O
inactive: growth inhibition [1] -0.14% | growth inhibition [2] -2.47% | viability increase [3] 0.23% | viability [4] 101% | viability [5] 106% | inhibition [6] 0.595% | RAM network inhibition [7] -1.63%

COc1ccc(-n2c(Cc3cccn3C)nnc2SCC(=O)Nc2ccc3c(c2)OCCO3)cc1
inactive: growth inhibition [1] 4.97% | growth inhibition [2] 8.29% | viability increase [3] -1.74% | viability [4] 103% | viability [5] 94.6% | inhibition [6] 1.61% | RAM network inhibition [7] 6.11%

CCCc1cc(C(=O)Nc2sc(C(C)=O)c(C)c2C(=O)OCC)no1
inactive: growth inhibition [1] -18.8% | growth inhibition [2] -30.5% | viability increase [3] -4.9% | viability [4] 86.2% | viability [5] 78.4% | inhibition [6] 1.46% | RAM network inhibition [7] 3.25%
